From ChEMBL document CHEMBL1125214, “Synthesis and adenosine receptor affinity of a series of pyrazolo[3,4-d]pyrimidine analogues of 1-methylisoguanosine” (J Med Chem, 1991)

Legend:
[1] = biological target: T1, Adenosine receptor A1 (Rattus norvegicus) (UniProt P25099); test: Inhibition of radioligand R[3H]-N6-PIA binding to adenosine A1 receptors in rat whole brain membrane at 20 uM concentration.; assay type: cell membranes
T1 sequence (whole entry): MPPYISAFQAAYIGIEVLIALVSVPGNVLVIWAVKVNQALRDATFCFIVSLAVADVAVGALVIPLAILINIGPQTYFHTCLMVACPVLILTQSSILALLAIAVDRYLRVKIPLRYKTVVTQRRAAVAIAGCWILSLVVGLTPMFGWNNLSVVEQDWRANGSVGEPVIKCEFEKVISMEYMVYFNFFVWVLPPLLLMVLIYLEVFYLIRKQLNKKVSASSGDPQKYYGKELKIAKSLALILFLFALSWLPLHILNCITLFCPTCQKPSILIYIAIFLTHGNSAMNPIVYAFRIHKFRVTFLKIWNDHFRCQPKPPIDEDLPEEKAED
Outline: (§1)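 Rat whole-brain synaptosomal membranes were made by sucrose homogenization and 14500g pelleting. They were pretreated with adenosine deaminase (2 IU/mL, 37 °C, 30 min). Assay: membranes at 100-200 µg/mL, 2 nM R-[3H]N6-PIA, 50 mM Tris-HCl pH 7.4 with 1 mM MgCl2, 60 min at 37 °C. Compounds in DMSO. Nonspecific binding defined with 100 µM R-N6-PIA. GF/B filtration and scintillation counting. […] At least three runs in triplicate.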

Adenosine A2 receptor = Adenosine A2 receptor (Rattus norvegicus, UniProt P29276+P30543); test: Inhibitory concentration against [3H]CGS 21680 binding to adenosine A2 receptors in rat striatal membrane
[2] = biological target: Adenosine A2 receptor (Rattus norvegicus) (UniProt P29276+P30543); test: Inhibition of radioligand R[3H]-CGS 21680 binding to adenosine A2 receptors in rat striatal membrane at 20 uM concentration.; assay type: cell membranes; details: Striatum
Outline: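 Striata from male Wistar rats (300-400 g) were homogenized in 50 mM Tris-HCl pH 7.4 with 10 mM MgCl2 and pelleted twice at 48000g. Assay: membranes at 100-200 µg/mL, 5 nM [3H]CGS 21680, 90 min at 23 °C. Nonspecific binding defined with 20 µM 2-chloroadenosine. Filtration and counting as in the A1 assay. Compounds tested at 20 µM; result expressed as % inhibition of control binding.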

[3] = Hydrophobicity index measured by retention time on a reverse phase HPLC column.; assay type: ADME
Adenosine receptor A1 [4] = biological target: T2, Adenosine receptor A1 (Rattus norvegicus, UniProt P25099); test: Inhibitory concentration against R[3H]-N6-PIA binding to adenosine A1 receptor in rat whole brain membrane; assay type: cell membranes
T2 sequence (P25099 whole entry): T1 sequence (whole entry)
Outline: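 Rat whole-brain synaptosomal membranes were made by sucrose homogenization and 14500g pelleting. They were pretreated with adenosine deaminase (2 IU/mL, 37 °C, 30 min). Assay: membranes at 100-200 µg/mL, 2 nM R-[3H]N6-PIA, 50 mM Tris-HCl pH 7.4 with 1 mM MgCl2, 60 min at 37 °C. Compounds in DMSO. Nonspecific binding defined with 100 µM R-N6-PIA. GF/B filtration and scintillation counting. At least three runs in triplicate.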

[5] = biological target: Adenosine receptors; A1 & A2 (Rattus norvegicus) (UniProt P29276+P25099+P30543); test: Ratio of IC50 for A2 and A1 receptor binding; assay type: protein assay
Adenosine receptor A1 [6] = biological target: T2, Adenosine receptor A1; test: Inhibitory concentration against R[3H]-N6-PIA binding to adenosine A1 receptors in rat whole brain membrane; assay type: cell membranes; outline: as §1

Row | SMILES | inhibition [1] [%] | IC50 (Adenosine A2 receptor) [µM] | inhibition [2] [%] | k' [3] | IC50 (Adenosine receptor A1 [4]) [µM] | Ratio [5] | IC50 (Adenosine receptor A1 [6]) [µM]
1 | CCCCn1c(=O)[nH]c2c(cnn2-c2cccc(Cl)c2)c1=N | 58 | 19.2 | 38 | > 36.5 |  |  | 
2 | Cn1c(=O)[nH]c2c(cnn2-c2cc(Cl)cc(Cl)c2)c1=N | 29 |  | 0 | > 36.5 |  |  | 
3 | Cn1c(=O)[nH]c2c(cnn2-c2ccc(Cl)cc2Cl)c1=N | 9 |  | 0 | 7.1 |  |  | 
4 | Cn1c(=O)[nH]c2c(cnn2C)c1=N | 6 |  | 0 | 0.1 |  |  | 
5 | N=c1c2cnn(-c3ccccc3)c2[nH]c(=O)n1-c1ccccc1 | 25 |  | 0 | 5.1 |  |  | 
6 | CCCn1c(=O)[nH]c2c(cnn2-c2cccc(Cl)c2)c1=N | 68 | 47.3 | 35 | > 36.5 | 14.6 | 3.2 | 
7 | Cn1c(=O)[nH]c2c(cnn2-c2ccccc2[N+](=O)[O-])c1=N | 5 |  | 7 | 0.9 |  |  | 
8 | Cn1c(=O)[nH]c2c(cnn2-c2ccc([N+](=O)[O-])cc2)c1=N | 5 |  | 0 | > 36.5 |  |  | 
9 | CCn1c(=O)[nH]c2c(cnn2-c2ccccc2)c1=N | 58 | 81.8 | 16 | 4.2 | 20.1 | 4.1 | 
10 | CCCn1c(=O)[nH]c2c(cnn2-c2ccccc2)c1=N | 52 | 50.2 | 7 | 7.5 | 50.7 | 1 | 
11 | Cn1c(=O)[nH]c2c(cnn2-c2ccccc2N)c1=N | 0 |  | 0 | 0.8 |  |  | 
12 | Cn1c(=O)[nH]c2c(cnn2-c2cc(Cl)ccc2Cl)c1=N | 1 |  | 3 | 4.8 |  |  | 
13 | Cn1c(=O)[nH]c2c(cnn2-c2ccccc2Cl)c1=N | 7 |  | 0 | 1.7 |  |  | 
14 | CCn1c(=O)[nH]c2c(cnn2-c2cccc(Cl)c2)c1=N | 70 | 23.5 | 24 | 21.9 | 19.8 | 1.2 | 
15 | CCCn1ncc2c(=N)n(C)c(=O)[nH]c21 | 5 |  | 0 | 0.8 |  |  | 
16 | CCCCn1c(=O)[nH]c2c(cnn2-c2ccccc2)c1=N | 72 | 24.8 | 21 | 18.5 | 9.6 | 2.6 | 

Second part, the compound after the results:

Row | inhibition [1] [%] | IC50 (Adenosine A2 receptor) [µM] | inhibition [2] [%] | k' [3] | IC50 (Adenosine receptor A1 [4]) [µM] | Ratio [5] | IC50 (Adenosine receptor A1 [6]) [µM] | SMILES
17 | 6 |  | 0 | 1.8 |  |  |  | Cn1c(=O)[nH]c2c(cnn2-c2ccccc2Br)c1=N
18 | 53 |  | 29 | 14.2 |  |  | 16.5 | Cn1c(=O)[nH]c2c(cnn2-c2cccc(Cl)c2)c1=N
19 | 2 |  | 1 | > 36.5 |  |  |  | Cn1c(=O)[nH]c2c(cnn2-c2cccc([N+](=O)[O-])c2)c1=N
20 | 44 |  | 22 | 5.8 |  |  |  | Cn1c(=O)[nH]c2c(cnn2-c2cccc(F)c2)c1=N
21 | 40 |  | 1 | 17.5 |  |  |  | Cn1c(=O)[nH]c2c(cnn2-c2cccc(Br)c2)c1=N
22 | 8 |  | 0 | 1.1 |  |  |  | Cn1c(=O)[nH]c2c(cnn2-c2ccccc2F)c1=N
23 | 0 |  | 0 | 0.3 |  |  |  | Cn1c(=O)[nH]c2c(cnn2-c2ccc(N)cc2)c1=N
24 | 0 |  | 0 | 0.7 |  |  |  | Cn1c(=O)[nH]c2c(cnn2-c2cccc(N)c2)c1=N
25 | 30 |  | 7 | 2.6 |  |  |  | Cn1c(=O)[nH]c2c(cnn2-c2ccccc2)c1=N
26 | 34 |  | 7 | 18.9 |  |  |  | Cn1c(=O)[nH]c2c(cnn2-c2ccc(Br)cc2)c1=N
27 | 26 |  | 0 | 4.1 |  |  |  | Cn1c(=O)[nH]c2c(cnn2-c2ccc(F)cc2)c1=N
28 | 37 |  | 0 | 13.6 |  |  |  | Cn1c(=O)[nH]c2c(cnn2-c2ccc(Cl)cc2)c1=N
